Results taken from ChEMBL document CHEMBL1146090, “Similarity based virtual screening: a tool for targeted library design” (J Med Chem, 2006).

Key:
[1] = Viability of HL cells at 50 uM; assay type: cell-based; conditions: human, read-out: Activity
In short: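 Viable HL cells counted through intracellular LDH after 3 days exposure to 50 μM agent. Medium removed, cells washed twice and lysed, then LDH measured with the same kit. Percentage derived against LDH from unexposed cultures. Mean of four replicates, single experiment.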

Chlamydia pneumoniae [2] = assay: Antibacterial activity against Chlamydia pneumoniae in HL cells at 5 uM; assay type: functional
In short: (§1)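 HL host cells (RPMI 1640, 10% FBS, 2 mM L-glutamine, 37 °C, 5% CO2) seeded 5×10^4/well; after 24 h, confluent monolayers inoculated by centrifugation (550 × g, 60 min) with C. pneumoniae Kajaani 7 EBs, 4×10^5 IFU/mL. Agent added in antibiotic-free medium plus 0.5 μg/mL cycloheximide; 72 h, 37 °C. Methanol-fixed; europium-labelled genus-specific antibody, time-resolved fluorometry. Two experiments on different days, six replicates each, averaged.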

Chlamydia pneumoniae [3] = assay: Antibacterial activity against Chlamydia pneumoniae in HL cells at 70 uM; assay type: functional; in short: as §1
HL = assay: Cytotoxicity against HL cells at 50 uM; assay type: functional
Chlamydia pneumoniae [4] = assay: Antibacterial activity against Chlamydia pneumoniae in HL cells at 1 uM; assay type: functional; in short: as §1
Chlamydia pneumoniae [5] = assay: Antibacterial activity against Chlamydia pneumoniae in HL cells at 50 uM; assay type: functional; in short: as §1

N=C(NOC(=O)Nc1cccc(Cl)c1)c1ccc2nonc2c1
viability at 50 µM [1]: 99.3%
inhibition at 5 µM (Chlamydia pneumoniae [2]): 6.8%
inhibition at 70 µM (Chlamydia pneumoniae [3]): 99.3%
cytotoxicity (HL): 1.1%
inhibition at 1 µM (Chlamydia pneumoniae [4]): 0%
inhibition at 50 µM (Chlamydia pneumoniae [5]): 85.5%

O=C(Nc1cccc(-c2nc3ccccc3[nH]2)c1)c1ccccc1
viability at 50 µM [1]: 95.5%
inhibition at 5 µM (Chlamydia pneumoniae [2]): 19.7%
inhibition at 70 µM (Chlamydia pneumoniae [3]): 69.1%
cytotoxicity (HL): 1.2%
inhibition at 1 µM (Chlamydia pneumoniae [4]): 14.6%
inhibition at 50 µM (Chlamydia pneumoniae [5]): 69.6%

N=C(NOC(=O)Nc1ccccc1)c1ccc2nonc2c1
viability at 50 µM [1]: 100%
inhibition at 5 µM (Chlamydia pneumoniae [2]): 0.2%
inhibition at 70 µM (Chlamydia pneumoniae [3]): 72.5%
cytotoxicity (HL): 0%
inhibition at 1 µM (Chlamydia pneumoniae [4]): 0%
inhibition at 50 µM (Chlamydia pneumoniae [5]): 56.1%

c1ccc(-c2cc3ncnc(NCc4ccc5c(c4)OCO5)c3s2)cc1
viability at 50 µM [1]: 98.2%
inhibition at 5 µM (Chlamydia pneumoniae [2]): 58.8%
inhibition at 70 µM (Chlamydia pneumoniae [3]): 71.2%
cytotoxicity (HL): 0.4%
inhibition at 1 µM (Chlamydia pneumoniae [4]): 2.1%
inhibition at 50 µM (Chlamydia pneumoniae [5]): 68.6%

Nc1nc(Nc2ccccc2)nc(Nc2ccccc2)n1
viability at 50 µM [1]: 83.4%
inhibition at 5 µM (Chlamydia pneumoniae [2]): 0%
inhibition at 70 µM (Chlamydia pneumoniae [3]): 100%
cytotoxicity (HL): 3.7%
inhibition at 1 µM (Chlamydia pneumoniae [4]): 0%
inhibition at 50 µM (Chlamydia pneumoniae [5]): 72.8%

Nc1nc(Nc2ccc(Cl)cc2)nc(-c2cc(Cl)ccc2O)n1
viability at 50 µM [1]: 95%
inhibition at 5 µM (Chlamydia pneumoniae [2]): 76%
inhibition at 70 µM (Chlamydia pneumoniae [3]): 83.9%
cytotoxicity (HL): 1.4%
inhibition at 1 µM (Chlamydia pneumoniae [4]): 0%
inhibition at 50 µM (Chlamydia pneumoniae [5]): 79.8%

O=C(Nc1ccc2c(c1)OCCO2)c1cccc(COc2cc(Cl)ccc2Cl)c1
viability at 50 µM [1]: 86.2%
inhibition at 5 µM (Chlamydia pneumoniae [2]): 15.3%
inhibition at 70 µM (Chlamydia pneumoniae [3]): 93.6%
cytotoxicity (HL): 2.3%
inhibition at 1 µM (Chlamydia pneumoniae [4]): 0%
inhibition at 50 µM (Chlamydia pneumoniae [5]): 81.8%

O=C(Nc1cccc(-c2nc3ccccc3[nH]2)c1)c1cccs1
viability at 50 µM [1]: 98%
inhibition at 5 µM (Chlamydia pneumoniae [2]): 41.2%
inhibition at 70 µM (Chlamydia pneumoniae [3]): 92.6%
cytotoxicity (HL): 1.2%
inhibition at 1 µM (Chlamydia pneumoniae [4]): 39.5%
inhibition at 50 µM (Chlamydia pneumoniae [5]): 90.5%
